Measured values published in ChEMBL document CHEMBL1135597, “A thymidine phosphorylase-stable analogue of BVDU with significant antiviral activity” (J Med Chem, 2002).
In brackets after ≈: the same amount, converted by molar mass.

Columns and labels:
[1] = system: Vesicular stomatitis virus; experiment: Inhibitory activity against vesicular stomatitis virus (VSV) replication in E6SM cell cultures of human embryonic skin-muscle; assay type: functional, organism-based
In short: (§1)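 Confluent human embryonic skin-muscle (E6SM) cell cultures were infected with 100 CCID50 of virus. After 1 h adsorption, residual virus was removed and cultures were incubated with test compound at varying concentrations […]. Cytopathicity was scored once complete in infected control cultures. EC50 is the concentration that inhibits virus-induced cytopathicity by 50%.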

Human alphaherpesvirus 1 [2] = experiment: Inhibitory activity against HSV-1 (F) replication in E6SM cell cultures of human embryonic skin-muscle; assay type: functional, organism-based; details: Human alphaherpesvirus 1, E6SM; in short: as §1
[3] = Inhibitory activity against TK-deficient HSV-1 (KOS) replication in E6SM cell cultures of human embryonic skin-muscle; assay type: functional, cell-based; details: Human alphaherpesvirus 1, E6SM; in short: as §1
E6SM = experiment: […] in E6SM cell cultures of human embryonic skin-muscle; assay type: functional
[4] = Inhibitory activity against HSV-1 (KOS) replication in E6SM cell cultures of human embryonic skin-muscle; assay type: functional, cell-based; details: Human alphaherpesvirus 1, E6SM; in short: as §1
Human alphaherpesvirus 1 [5] = experiment: Inhibitory activity against HSV-1 (McIntyre) replication in E6SM cell cultures of human embryonic skin-muscle; assay type: functional, organism-based; details: Human alphaherpesvirus 1, E6SM; in short: as §1
Vaccinia virus = experiment: Inhibitory activity against vaccinia virus (VV) replication in E6SM cell cultures of human embryonic skin-muscle; assay type: functional, organism-based; details: Orthopoxvirus vaccinia; in short: as §1

Question: For `O=c1[nH]c(=O)n([C@@H]2CO[C@H](CO)C2)cc1/C=C/Br`, which EC50 [1] is on record?
Answer: The EC50 was > 400 mg/L.

Question: What about the EC50 (Human alphaherpesvirus 1 [2]) of the same compound?
Answer: The EC50 was 1.9 mg/L (≈ 5.99 µM).

Question: What about the EC50 [3] of the same compound?
Answer: Its EC50 is > 400 mg/L.

Question: What about the MCC (E6SM) of the same compound?
Answer: The MCC was > 400 µg/mL.

Question: What about the EC50 [4] of the same compound?
Answer: The EC50 was 2.6 mg/L (≈ 8.2 µM).

Question: And the EC50 (Human alphaherpesvirus 1 [5])?
Answer: Its EC50 is 9.6 mg/L (≈ 30.3 µM).

Question: What about the EC50 (Vaccinia virus) of the same compound?
Answer: The EC50 was > 400 mg/L.

Question: For `Nc1nc2c(ncn2COCCO)c(=O)[nH]1` [ACYCLOVIR], which EC50 [1] is on record?
Answer: Its EC50 is > 400 mg/L.

Question: And the EC50 (Human alphaherpesvirus 1 [2])?
Answer: Its EC50 is 0.077 mg/L (≈ 0.342 µM).

Question: And the EC50 [3]?
Answer: Its EC50 is 48 mg/L (≈ 213 µM).

Question: And the MCC (E6SM)?
Answer: The MCC was > 400 µg/mL.

Question: What about the EC50 [4] of the same compound?
Answer: The EC50 was 0.077 mg/L (≈ 0.342 µM).

Question: What about the EC50 (Human alphaherpesvirus 1 [5]) of the same compound?
Answer: Its EC50 is 0.077 mg/L (≈ 0.342 µM).

Question: What about the EC50 (Vaccinia virus) of the same compound?
Answer: The EC50 was > 400 mg/L.

Question: Which EC50 [1] does the source give for `O=c1[nH]c(=O)n([C@H]2C[C@H](O)[C@@H](CO)O2)cc1/C=C/Br` [BRIVUDINE] here?
Answer: Its EC50 is > 400 mg/L.

Question: And the EC50 (Human alphaherpesvirus 1 [2])?
Answer: Its EC50 is 0.026 mg/L (≈ 0.078 µM).

Question: And the EC50 [3]?
Answer: Its EC50 is 240 mg/L (≈ 720 µM).

Question: And the MCC (E6SM)?
Answer: Its MCC is > 400 µg/mL.

Question: What about the EC50 [4] of the same compound?
Answer: Its EC50 is 0.026 mg/L (≈ 0.078 µM).

Question: And the EC50 (Human alphaherpesvirus 1 [5])?
Answer: Its EC50 is 0.026 mg/L (≈ 0.078 µM).

Question: What about the EC50 (Vaccinia virus) of the same compound?
Answer: Its EC50 is 1.9 mg/L (≈ 5.7 µM).

Question: Which results are given for `Nc1nc2c(ncn2COC(CO)CO)c(=O)[nH]1` [GANCICLOVIR]?
Answer: EC50 [1]: > 100 mg/L; EC50 (Human alphaherpesvirus 1 [2]): 0.019 mg/L (≈ 0.0744 µM); EC50 [3]: 2.4 mg/L (≈ 9.4 µM); MCC (E6SM): > 100 µg/mL; EC50 [4]: 0.019 mg/L (≈ 0.0744 µM); EC50 (Human alphaherpesvirus 1 [5]): 0.019 mg/L (≈ 0.0744 µM); EC50 (Vaccinia virus): > 100 mg/L

Question: For `NC(=O)c1ncn([C@@H]2O[C@H](CO)[C@@H](O)[C@H]2O)n1` [RIBAVIRIN], which EC50 [1] is on record?
Answer: The EC50 was > 400 mg/L.

Question: And the EC50 (Human alphaherpesvirus 1 [2])?
Answer: Its EC50 is 48 mg/L (≈ 197 µM).

Question: What about the EC50 [3] of the same compound?
Answer: Its EC50 is 240 mg/L (≈ 983 µM).

Question: And the MCC (E6SM)?
Answer: Its MCC is > 400 µg/mL.

Question: What about the EC50 [4] of the same compound?
Answer: Its EC50 is 48 mg/L (≈ 197 µM).

Question: What about the EC50 (Human alphaherpesvirus 1 [5]) of the same compound?
Answer: The EC50 was 240 mg/L (≈ 983 µM).

Question: What about the EC50 (Vaccinia virus) of the same compound?
Answer: Its EC50 is 240 mg/L (≈ 983 µM).
